Source: PubChem BioAssay
CHRM4 PAM = positive allosteric modulators of human muscarinic M4 receptor. P08173. CHO-K1 hM4/Gqi5, Fluo-8 calcium fluorescence, ACh EC20; 0% = ACh EC20, 100% = maximal ACh. activation, % at 3 µM. 360,000 compounds, 0.4% hits. AID 624126;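 active means activation above its plate's cutoff, the mean activation of sample wells plus 3 SD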
M4 ag = CHRM4 agonism in calcium assay; CHO-K1 hM4/Gqi5, Fluo-8 calcium fluorescence; vehicle 0%, full acetylcholine response 100%; activation, % at 3 µM; 360,000 compounds, 0.14% hits; AID 624127;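 active means activation above the run mean over all test wells plus 3 SD, cut at about 32% in these data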;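 further: peak over basal fluorescence ratio per well then scaled between controls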
M5 ag = CHRM5 agonism in calcium assay; P08912; CHO-K1 hM5 cells, Fluo-8 calcium fluorescence; 0% DMSO wells, 100% maximal acetylcholine response; activation, % at 3 µM; 360,000 compounds, 0.19% hits; AID 624037;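 active means activation above the run's mean over test compounds plus 3 SD, cut at about 23% in these data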;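 further: signal is peak over basal fluorescence ratio across the kinetic read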
Target sequence (P08912 whole entry, looked up): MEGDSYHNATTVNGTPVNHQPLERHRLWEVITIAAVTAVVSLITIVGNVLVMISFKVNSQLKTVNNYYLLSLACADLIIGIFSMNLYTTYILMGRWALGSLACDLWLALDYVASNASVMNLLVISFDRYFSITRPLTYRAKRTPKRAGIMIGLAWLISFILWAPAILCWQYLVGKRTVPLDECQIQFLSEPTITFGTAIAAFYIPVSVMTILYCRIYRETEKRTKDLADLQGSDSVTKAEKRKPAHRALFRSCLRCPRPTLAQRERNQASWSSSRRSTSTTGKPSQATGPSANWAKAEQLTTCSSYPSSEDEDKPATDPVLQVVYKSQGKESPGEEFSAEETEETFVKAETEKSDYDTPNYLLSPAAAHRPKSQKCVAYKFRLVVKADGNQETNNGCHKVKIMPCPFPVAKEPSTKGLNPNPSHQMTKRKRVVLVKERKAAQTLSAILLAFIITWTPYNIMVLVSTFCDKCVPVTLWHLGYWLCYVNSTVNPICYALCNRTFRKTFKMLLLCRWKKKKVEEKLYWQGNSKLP
M5 antag = CHRM5 antagonism in calcium assay | P08912 | CHO-hM5 cells, Fluo-8 calcium fluorescence, ACh EC80 | AID 624040 | inhibition, % at 3 µM | 360,000 compounds, 0.59% hits;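 active means inhibition above a per-plate cutoff, the mean of that plate's test compounds plus 3 SD, cut at about 27% in these data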
M4 antag = CHRM4 antagonism in calcium assay | CHO-hM4 cells, ACh EC80, Fluo-8 calcium fluorescence | inhibition, % at 3 µM | AID 624125 | 360,000 compounds, 0.73% hits;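 active means inhibition above its plate's cutoff, the mean inhibition of sample wells plus 3 SD, cut at about 27% in these data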
M5 PAM = potentiates acetylcholine response at human M5 receptor | P08912 | 360,000 compounds, 0.3% hits | AID 624038 | CHO-K1 hM5, Fluo-8 calcium, ACh EC20 PAM; 0% = ACh EC20, 100% = ACh EC100 | activation, % at 3 µM;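 active means activation above the run cutoff, the mean activation of all test compounds plus 3 SD, cut at about 18% in these data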
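Probe or stimulus: acetylcholine, EC20 level; Assay system: human M5 receptor in CHO-K1 cells; Schedule: compound preincubation 140 s before EC20 acetylcholine addition; Technique: intracellular calcium via Fluo-8 fluorescence; Dosing: single-point, 3 µM nominal; Read-out basis: percent activation from peak-over-basal fluorescence ratio, scaled EC20-to-EC100 acetylcholine; Repeats: one well per compound, no replicates.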
A number is an active result; i = inactive. An excerpt weighted towards active compounds, which were near 1.9% of everything screened.

SMILES	CHRM4 PAM	M4 ag	M5 ag	M5 antag	M4 antag	M5 PAM
Cn1c(N)c(C(=O)NCc2ccccc2)sc1=S	36	i	i	i	i	i
COc1cccc(C(O)c2nc(-c3ccccc3)cs2)c1 (stereo not given)	i	i	i	i	i	i
Cc1nn(-c2ccccc2)c(-c2ccccc2[N+](=O)[O-])c1CC#N	i	i	i	i	i	i
C=Cc1cccc(NC(=O)COc2ccccc2)c1	i	i	i	i	i	18
NCCCCCc1nnc(SCc2ccccc2Cl)o1	i	i	i	28.1	i	i
CCCC(=O)Nc1ccc(C(=O)NNC(=S)NC(=O)c2cccs2)cc1	i	i	i	i	i	i
O=C(CNC(=O)Cc1ccccc1)N=Nc1c(O)n(Cc2ccc3c(c2)OCO3)c2ccccc12	21	i	i	i	i	i
FC(F)C(F)(F)c1cc(-c2ccc(Cl)cc2)n[nH]1	i	i	i	i	28	i
Cc1ccc(S(=O)(=O)N(C)C[C@H]2OCc3cnnn3CCCC(=O)N([C@@H](C)CO)C[C@H]2C)cc1	i	i	i	i	i	i
Nc1ccc2c(c1)Cc1cc([N+](=O)[O-])ccc1-2	i	i	35	28	i	i
CC(=O)Nc1cccc(-c2ccnc3c2CC(C(=O)Nc2ccc(Cl)cc2)O3)c1 (stereo not given)	i	i	i	i	i	i
CCC1(c2ccc(OC)cc2)NC(=O)N(CC(=O)N2CCc3ccccc32)C1=O (stereo not given)	i	i	39	i	i	i
O=C(NCc1ccco1)c1ccccc1-c1ccccc1	i	i	i	i	i	i
Cc1ccn2c(NC(=O)c3ccccc3)c(-c3cccs3)nc2c1	i	i	i	i	i	i
O=C1[C@H]2[C@@H]3CCN1CCC[C@@H]2C=C[C@@H]3c1ccc(Br)cc1	i	i	i	i	i	i
Cc1[nH]n(-c2ccccc2)c(=O)c1/C=N/NC(=O)c1ccc(O)cc1O	i	i	i	i	i	i
Cc1cc(C(F)F)n2nc(C(=O)Nc3cc(C)on3)nc2n1	28	i	i	i	i	i
Cn1c(C(=O)NC2CC2)cc2c(=O)n(C)c3ccccc3c21	31	i	i	i	i	i
Cc1ccc(-c2cnc(C(O)c3cc(C)cc(C)c3)[nH]2)cc1 (stereo not given)	i	i	i	i	i	i
Nc1ncc(Br)cc1S(=O)(=O)N1CCCCCC1	i	i	i	29.2	i	i
CN(C)CCOC1c2ccccc2CSc2ccccc21 (stereo not given)	i	i	i	99	98	i
O=C(Nc1cccc(C(=O)O)c1)/C(=C\c1ccccc1Cl)NC(=O)c1ccco1	21.0	i	i	i	i	i
COc1cccc2c(=O)n(CC(=O)NCCc3ccccc3)ccc12	i	i	i	i	29.5	i
O=C(NCc1cccnc1)OC1CC2CC1[C@H]1CCCCN1C2=O (stereo not given in full)	i	i	i	i	i	i
CCCCCCCCN1C(=O)[C@H](CC(=O)N2CCSCC2)C[C@@]2(C(=O)OC)CCCCC=C12	i	i	i	i	i	i
SMILES	CHRM4 PAM	M4 ag	M5 ag	M5 antag	M4 antag	M5 PAM
CNCCC=C1c2ccccc2CCc2ccccc21	i	i	i	93	67	i
CCCc1nnc(NC(=O)c2ccncc2)s1	i	i	i	i	i	i
COc1ccc(C(C)=O)cc1COC(=O)CSCC(=O)Nc1ccc(C)cc1	i	i	i	i	26.4	i
OC[C@@H]1CN(Cc2ccc(F)cc2)C[C@H](n2cnc3c(Nc4ccccc4)ncnc32)O1	i	i	i	i	i	i
COc1cc2cc(C(c3nnnn3C3CCCC3)N3CCCCC3)c(=O)[nH]c2cc1OC (stereo not given)	i	i	i	34	i	i
CCCCCCN1Cc2ccccc2C1	i	i	i	i	i	i
COC1=CC(C)C2CC3OC(O)CC4C(C)=C(OC)C(=O)C(C2(C)C1=O)C34C (stereo not given)	i	i	i	i	i	i
N=C1/C(=C\c2coc3ccc(O)cc3c2=O)C(=O)N=C2SC=CN12	i	49.7	65.2	i	i	i
